Experimental data published in ChEMBL document CHEMBL3804828, “2,4,6-Triaminopyrimidine as a Novel Hinge Binder in a Series of PI3Kδ Selective Inhibitors” (J Med Chem, 2016).

What was measured:
Homo sapiens [1] = species: Homo sapiens; experiment: Selectivity ratio of IC50 for human full length PI3Kalpha catalytic subunit/p85alpha to IC50 for human full length PI3Kdelta catalytic subunit/p85alpha
Summary of the method: (§1)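 Ratio calculated from the isoform-specific PI3K IC50 values, with enzyme assays run in quadruplicate.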

Hepatocyte = experiment: Clearance in human hepatocytes at 1 uM by LC/MS/MS in presence of aldehyde oxidase inhibitor raloxifene; assay type: ADME, cell-based
Summary of the method: (§2)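 Human hepatocytes, incubated with and without the aldehyde oxidase inhibitor raloxifene; predicted clearance calculated from turnover.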

Homo sapiens [2] = species: Homo sapiens; experiment: Selectivity ratio of IC50 for human full length PI3Kgamma to IC50 for human full length PI3Kdelta catalytic subunit/p85alpha; summary of the method: as §1
Aldehyde oxidase [3] = target: T1, Aldehyde oxidase (Homo sapiens, UniProt Q06278); experiment: Drug metabolism in human hepatocytes assessed as aldehyde oxidase mediated M1 formation at 1 uM by LC/MS/MS analysis; assay type: ADME, cell-based, Hepatocyte
T1 sequence (Q06278 whole entry): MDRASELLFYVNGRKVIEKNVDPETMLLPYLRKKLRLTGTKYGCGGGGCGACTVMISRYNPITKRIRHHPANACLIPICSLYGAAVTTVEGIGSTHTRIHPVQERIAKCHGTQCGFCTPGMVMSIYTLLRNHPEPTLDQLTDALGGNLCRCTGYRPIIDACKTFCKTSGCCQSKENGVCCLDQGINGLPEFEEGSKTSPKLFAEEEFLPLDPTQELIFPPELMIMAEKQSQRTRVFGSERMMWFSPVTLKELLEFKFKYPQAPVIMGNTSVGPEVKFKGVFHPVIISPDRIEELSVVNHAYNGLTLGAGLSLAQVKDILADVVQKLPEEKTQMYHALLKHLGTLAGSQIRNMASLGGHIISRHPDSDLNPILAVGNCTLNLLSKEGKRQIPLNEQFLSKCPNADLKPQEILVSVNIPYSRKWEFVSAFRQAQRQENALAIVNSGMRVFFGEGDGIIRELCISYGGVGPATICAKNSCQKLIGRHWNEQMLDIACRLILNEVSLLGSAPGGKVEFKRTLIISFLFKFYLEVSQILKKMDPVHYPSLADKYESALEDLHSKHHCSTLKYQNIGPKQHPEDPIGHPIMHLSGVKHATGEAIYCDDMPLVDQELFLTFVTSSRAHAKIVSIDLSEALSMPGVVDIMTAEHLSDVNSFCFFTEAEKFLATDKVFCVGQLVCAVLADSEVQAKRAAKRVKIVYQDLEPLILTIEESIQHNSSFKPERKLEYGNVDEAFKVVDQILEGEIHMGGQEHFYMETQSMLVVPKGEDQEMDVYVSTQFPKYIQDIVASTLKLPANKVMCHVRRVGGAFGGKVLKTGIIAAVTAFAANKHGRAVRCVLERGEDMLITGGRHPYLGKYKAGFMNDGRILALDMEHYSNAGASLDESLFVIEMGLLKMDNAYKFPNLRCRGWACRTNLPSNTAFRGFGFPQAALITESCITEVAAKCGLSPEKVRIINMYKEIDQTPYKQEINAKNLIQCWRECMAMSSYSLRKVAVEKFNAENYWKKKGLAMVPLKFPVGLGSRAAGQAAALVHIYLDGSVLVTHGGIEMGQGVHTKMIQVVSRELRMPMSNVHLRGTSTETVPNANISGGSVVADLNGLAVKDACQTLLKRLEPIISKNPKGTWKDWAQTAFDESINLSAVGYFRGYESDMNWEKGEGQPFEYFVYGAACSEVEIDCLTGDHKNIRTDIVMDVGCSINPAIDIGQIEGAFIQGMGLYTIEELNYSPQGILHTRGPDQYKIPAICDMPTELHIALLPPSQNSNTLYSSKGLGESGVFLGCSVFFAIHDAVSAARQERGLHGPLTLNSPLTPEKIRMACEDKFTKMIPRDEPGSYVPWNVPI

[4] = target: PI3-kinase p110-delta/p85-alpha (Homo sapiens, UniProt O00329); experiment: Inhibition human full length PI3Kdelta catalytic subunit/p85alpha assessed as formation of PIP3 after 30 mins by europium labeled GRP-based TR-FRET assay; assay type: protein-complex assay
[5] = Clearance in human hepatocytes at 1 uM by LC/MS/MS analysis; assay type: ADME, cell-based, Hepatocyte; summary of the method: as §2
Homo sapiens [6] = species: Homo sapiens; experiment: Selectivity ratio of IC50 for human recombinant PI3Kbeta to IC50 for human full length PI3Kdelta catalytic subunit/p85alpha; summary of the method: as §1
[7] = Volume of distribution at steady state in Sprague-Dawley rat at 0.44 mg/kg, iv by LC/MS/MS analysis; assay type: ADME, organism-based; settings: in vivo, read-out: Vdss
Summary of the method: (§3)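 Single intravenous dose of 0.44 mg/kg to Sprague-Dawley rats, formulated at 0.09 mg/mL in 5% ethanol, 75% PEG 400 and 20% citrate buffer (pH 3.0). Three animals per dosing route. Volume of distribution taken at steady state.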

Aldehyde oxidase [8] = target: T1, Aldehyde oxidase; experiment: Drug metabolism in human hepatocytes assessed as aldehyde oxidase mediated (S)-4-Amino-6-((1-(5-chloro-4-oxo-3-phenyl 3,4-dihydroquinazolin-2-yl)ethyl)amino)-2-hydroxypyrimidine-5-carbonitrile formation at 1 uM by LC/MS/MS analysis; assay type: ADME, cell-based, Hepatocyte
[9] = Clearance in Sprague-Dawley rat at 0.44 mg/kg, iv by LC/MS/MS analysis; assay type: ADME, organism-based; settings: in vivo; summary of the method: as §3
Liver microsome [10] = experiment: Clearance in human liver microsomes at 1 uM by LC/MS/MS analysis in presence of NADPH generating system; assay type: ADME
Liver microsome [11] = experiment: Clearance in rat liver microsomes at 1 uM by LC/MS/MS analysis in presence of NADPH generating system; assay type: ADME
[12] = Half life in Sprague-Dawley rat at 0.44 mg/kg, iv by LC/MS/MS analysis; assay type: ADME, organism-based; settings: in vivo; summary of the method: as §3
Aldehyde oxidase [13] = target: T1, Aldehyde oxidase; experiment: Drug level in human hepatocytes assessed as aldehyde oxidase-mediated compound formation treated with (S)-4-Amino-6-((1-(5-chloro-4-oxo-3-phenyl-3,4-dihydroquinazolin-2-yl)ethyl)amino)pyrimidine-5-carbonitrile at 1 uM by LC/MS/MS analysis; assay type: ADME, cell-based, Hepatocyte

Sequence of PI3-kinase p110-delta/p85-alpha (P27986 whole entry): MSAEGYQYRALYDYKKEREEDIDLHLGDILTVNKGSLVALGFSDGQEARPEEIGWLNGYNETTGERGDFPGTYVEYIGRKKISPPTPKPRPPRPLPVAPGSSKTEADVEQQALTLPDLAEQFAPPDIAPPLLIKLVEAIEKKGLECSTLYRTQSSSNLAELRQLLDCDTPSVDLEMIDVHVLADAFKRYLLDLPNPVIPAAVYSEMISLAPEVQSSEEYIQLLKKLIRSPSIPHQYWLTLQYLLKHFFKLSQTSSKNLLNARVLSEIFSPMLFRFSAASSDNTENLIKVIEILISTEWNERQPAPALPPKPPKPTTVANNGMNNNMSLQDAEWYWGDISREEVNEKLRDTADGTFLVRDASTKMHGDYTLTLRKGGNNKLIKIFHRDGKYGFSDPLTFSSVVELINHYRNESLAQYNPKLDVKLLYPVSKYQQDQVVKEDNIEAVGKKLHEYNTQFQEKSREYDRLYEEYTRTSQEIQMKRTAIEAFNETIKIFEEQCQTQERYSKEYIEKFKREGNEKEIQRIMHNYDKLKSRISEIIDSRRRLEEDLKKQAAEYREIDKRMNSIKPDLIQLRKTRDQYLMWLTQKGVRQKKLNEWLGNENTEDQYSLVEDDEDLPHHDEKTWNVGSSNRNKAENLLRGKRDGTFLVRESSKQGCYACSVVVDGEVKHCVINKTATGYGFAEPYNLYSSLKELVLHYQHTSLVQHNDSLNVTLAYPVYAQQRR
Sequence of PI3-kinase p110-delta/p85-alpha (O00329 whole entry): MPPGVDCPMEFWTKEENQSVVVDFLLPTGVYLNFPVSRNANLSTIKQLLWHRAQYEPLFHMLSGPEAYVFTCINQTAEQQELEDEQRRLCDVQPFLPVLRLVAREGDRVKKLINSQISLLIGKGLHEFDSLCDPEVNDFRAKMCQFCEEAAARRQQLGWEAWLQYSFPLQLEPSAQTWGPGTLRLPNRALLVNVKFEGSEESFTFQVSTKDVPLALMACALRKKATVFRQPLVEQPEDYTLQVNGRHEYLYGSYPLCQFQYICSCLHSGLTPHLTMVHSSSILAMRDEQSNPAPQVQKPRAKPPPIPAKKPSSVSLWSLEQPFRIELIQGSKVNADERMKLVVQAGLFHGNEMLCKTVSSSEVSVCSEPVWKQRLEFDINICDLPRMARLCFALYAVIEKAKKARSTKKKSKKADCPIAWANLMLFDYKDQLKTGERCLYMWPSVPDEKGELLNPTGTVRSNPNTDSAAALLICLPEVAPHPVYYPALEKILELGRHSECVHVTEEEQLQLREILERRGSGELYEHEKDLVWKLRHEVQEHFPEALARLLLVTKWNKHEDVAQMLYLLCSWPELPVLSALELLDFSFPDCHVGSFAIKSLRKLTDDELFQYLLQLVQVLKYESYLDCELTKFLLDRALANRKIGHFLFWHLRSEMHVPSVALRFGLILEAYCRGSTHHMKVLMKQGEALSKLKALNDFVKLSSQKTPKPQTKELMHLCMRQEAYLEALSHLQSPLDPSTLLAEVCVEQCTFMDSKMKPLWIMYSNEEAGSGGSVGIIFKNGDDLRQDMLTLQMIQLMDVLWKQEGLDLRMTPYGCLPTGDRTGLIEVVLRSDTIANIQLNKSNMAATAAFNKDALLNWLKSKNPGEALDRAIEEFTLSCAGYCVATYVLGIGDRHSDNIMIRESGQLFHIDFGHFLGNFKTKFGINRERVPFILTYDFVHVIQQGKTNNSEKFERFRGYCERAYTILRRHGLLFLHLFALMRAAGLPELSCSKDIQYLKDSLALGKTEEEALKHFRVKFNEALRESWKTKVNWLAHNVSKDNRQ

C[C@H](Nc1ncnc(N)c1C#Cc1ccc(F)cn1)c1nc2cccc(Cl)c2c(=O)n1-c1ccccc1
Ratio IC50 (Homo sapiens [1]): 2600
CLH (Hepatocyte): 2.17 mL/min/kg
Ratio IC50 (Homo sapiens [2]): 470
Drug metabolism (Aldehyde oxidase [3]): metabolite_detected
IC50 [4]: 1.2 nM
CLhep predicted at 1 µM [5]: 8.5 mL/min/kg
Ratio IC50 (Homo sapiens [6]): 330

C[C@H](Nc1ncnc(N)c1C#N)c1nc2cccc(Cl)c2c(=O)n1-c1ccccc1
Vd [7]: 2.6 L/kg
Ratio IC50 (Homo sapiens [1]): 4600
Ratio IC50 (Homo sapiens [1]; tested as the 2H-labelled form): 1200
Drug metabolism (Aldehyde oxidase [8]): metabolite_detected
CLH (Hepatocyte): 1.5 mL/min/kg
Ratio IC50 (Homo sapiens [2]): 680
Ratio IC50 (Homo sapiens [2]; tested as the 2H-labelled form): 420
IC50 [4]: 0.4 nM
clearance [9]: 18.3 mL/min/kg
CLH (Liver microsome [10]): 1.7 mL/min/kg
CLH (Liver microsome [11]): 3.3 mL/min/kg
CLhep predicted at 1 µM [5]: 14.7 mL/min/kg
Ratio IC50 (Homo sapiens [6]): 200
Ratio IC50 (Homo sapiens [6]; tested as the 2H-labelled form): 70
half-life [12]: 2.6 h

C[C@H](Nc1nc(O)nc(N)c1C#N)c1nc2cccc(Cl)c2c(=O)n1-c1ccccc1
Drug metabolism (Aldehyde oxidase [13]): metabolite_detected
